Results from different studies.
Protocols differ between the studies behind these lines.
Target: Serine/threonine-protein kinase RIO2 (RIOK2, Homo sapiens, UniProt Q9BVS4)

| Structure (SMILES) | assay | conditions | remaining binding [%] |
| --- | --- | --- | --- |
| NS(=O)(=O)c1cc(NC(=O)Cc2ccccc2)ccc1Oc1cccc(Cl)c1 | cell-free assay, competition with immobilised ligand | 1 µM | 100 |
| CNC(=O)[C@@H]1CC[C@@H](n2c(-c3ccc4cnccc4c3)nc3ccc(C(=O)NCc4cccc(C(N)=O)c4)cc32)C1 | binding, competition with immobilised ligand | 1 µM | 97 |
| Cc1cnn2ncc(-c3ccnc(N(C)C)n3)c2c1 | binding | 1 µM | 92 |
| O=C(c1ccc(Nc2ncc(Cl)c(-c3cc4ccccc4s3)n2)cc1)N1CCC(N2CCCC2)CC1 | binding, competition with immobilised ligand | 1 µM | 40 |
| O=C(Nc1c[nH]nc1C(=O)NC1CCNCC1)c1cc(F)cc(F)c1 | binding, competition with immobilised ligand | 1 µM | 100 |
| CN(C)c1nccc(-c2cnn3ncccc23)n1 | binding | 1 µM | 84 |
| C[C@@H](c1ccc(-n2cnc3c(N)ncnc32)cc1)N1CCc2nn(C)c(Cc3ccccc3)c2C1=O | binding, competition with immobilised ligand | 0.1 µM | 97 |
| FC(F)(F)Oc1cccc(-c2cnc3ccc(-c4ccncc4)nn23)c1 | binding, competition with immobilised ligand | 5 µM | 7.7 |
| CCN1CCN(Cc2ccc(C(=O)Nc3ccc(C)c(Oc4ccc5c(c4)CC(=O)N5)c3)cc2C(F)(F)F)CC1 | binding, competition with immobilised ligand | 1 µM | 100 |
| N[C@@H]1CCN(c2nccc(-c3cnn4ncccc34)n2)C1 | binding | 1 µM | 37 |
| O=C(Nc1ccc(Oc2ccc(F)cc2)cc1)N1CCc2ncccc2[C@H]1c1ccc(F)cc1 | cell-free assay, competition with immobilised ligand | 1 µM | 94 |
| COc1ccnn2ncc(-c3ccnc(N(C)C)n3)c12 | binding | 1 µM | 63 |
| O=C(NCCCN1CCOCC1)c1ccc(Nc2nccc(-c3cc4ccccc4s3)n2)cc1 | binding, competition with immobilised ligand | 1 µM | 47 |
| CCS(=O)(=O)c1cc2cc(C[C@](O)(CC(C)(C)c3ccc(F)cc3C(N)=O)C(F)(F)F)[nH]c2cn1 | cell-free assay, competition with immobilised ligand | 1 µM | 100 |
| N#Cc1ccccc1CSc1nnc2c(n1)[nH]c1ccccc12 | binding, competition with immobilised ligand | 10 µM | 94 |
| CC1=C(C#N)C(c2ccc3c(c2)c(NC(=O)c2ccccc2C)nn3C)C(C#N)=C(C)N1 | cell-free assay, competition with immobilised ligand | 1 µM | 65 |
| C[C@@H]1CCN(c2nccc(-c3cnn4ncccc34)n2)C1 | binding | 1 µM | 75 |
| O=c1nc(-c2ccccn2)sc2ccccc12 | binding, competition with immobilised ligand | 1 µM | 94 |
| C[C@@H]1CN(c2ccc3ncc(-c4ccc5[nH]nc(C6CC6)c5c4)n3n2)C[C@H](C)O1 | binding, competition with immobilised ligand | 50 nM | 76 |
| CCc1ccccc1C(=O)Nc1n[nH]c2c(C)c(F)c(C3C(C#N)=C(C)N(C)C(C)=C3C#N)cc12 | cell-free assay, competition with immobilised ligand | 1 µM | 93 |
| c1cnn2ncc(-c3ccnc(N4CCC45COC5)n3)c2c1 | binding | 1 µM | 61 |
| CNC(=O)Nc1ccc2c(c1)[C@@]1(CC2)OC(=O)N(CC(=O)N(Cc2ccc(F)cc2)[C@@H](C)C(F)(F)F)C1=O | cell-free assay, competition with immobilised ligand | 1 µM | 83 |
| O=C(c1ccc(Nc2ncc(Cl)c(-c3ccc(Cl)s3)n2)cc1)N1CCC(N2CCCC2)CC1 | binding, competition with immobilised ligand | 1 µM | 49 |
